Reference: ChEMBL document CHEMBL1150208, “Production of anti-tumor-promoting iridoid glucosides in Genipa americana and its cell cultures” (J Nat Prod, 1991)

How the values were obtained:
Assay type in all cases: cell-based
[1] = Cytotoxicity against human Raji cells assessed as cell viability at 1000 molar ratio after 48 hrs by trypan blue assay; settings: read-out: Activity
Procedure, shortened: (§1)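 Raji cells were treated together with TPA (32 pmol), n-butyrate and test substance in 0.25% phosphate buffer solution (pH 7.2). Dose is expressed as molar ratio to TPA. After 48 h, cells were stained with Trypan Blue and surviving cells were counted to give viability %.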

[2] = system: Raji; assay: Inhibition of TPA-induced EBV-early antigen activation in human Raji cells assessed as EA activation at 1000 molar ratio after 48 hrs relative to TPA; settings: human gammaherpesvirus 4
Procedure, shortened: (§2)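 EBV early antigen activation was induced in Raji cells with TPA (32 pmol) and n-butyrate. Test substance was dosed as a molar ratio to TPA in 0.25% phosphate buffer (pH 7.2) for 48 h. Activation is expressed as % of the TPA-only positive control (=100), reported as mean ± SD.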

[3] = system: Raji; assay: Inhibition of TPA-induced EBV-early antigen activation in human Raji cells assessed as EA activation at 100 molar ratio after 48 hrs relative to TPA; settings: human gammaherpesvirus 4; procedure, shortened: as §2
[4] = system: Raji; assay: Inhibition of TPA-induced EBV-early antigen activation in human Raji cells assessed as EA activation at 10 molar ratio after 48 hrs relative to TPA; settings: human gammaherpesvirus 4; procedure, shortened: as §2
[5] = system: Raji; assay: Inhibition of TPA-induced EBV-early antigen activation in human Raji cells assessed as EA activation at 500 molar ratio after 48 hrs relative to TPA; settings: human gammaherpesvirus 4; procedure, shortened: as §2
[6] = Cytotoxicity against human Raji cells assessed as cell viability at 100 molar ratio after 48 hrs by trypan blue assay; settings: read-out: Activity; procedure, shortened: as §1

| SMILES | viability at 48 h, 1000 molar ratio [1] [%] | EA activation (% of TPA-only control) [2] [%] | EA activation relative to TPA control [3] [%] | EBV-EA activation (% of TPA control) [4] [%] | EA activation (% of TPA control) [5] [%] | viability at 48 h, 100 molar ratio [6] [%] |
| --- | --- | --- | --- | --- | --- | --- |
| O=CC1=CO[C@@H](O[C@@H]2O[C@H](CO)[C@@H](O)[C@H](O)[C@H]2O)[C@@H]2C(CO)=CC[C@H]12 [TARENNOSIDE] | 80 | 30.5 | 88.1 | 100 | 72.8 |  |
| COC(=O)C1=CO[C@@H](O[C@@H]2O[C@H](CO)[C@@H](O)[C@H](O)[C@H]2O)[C@H]2[C@@H]1C=C[C@@]2(O)CO [GARDENOSIDE] | 80 | 92.6 | 100 | 100 | 100 |  |
| COC(=O)C1=CO[C@@H](O[C@@H]2O[C@H](CO)[C@@H](O)[C@H](O)[C@H]2O)[C@@H]2C(CO)=CC[C@H]12 [GENIPOSIDE] | 80 | 62.4 | 100 | 100 | 91 |  |
| COC(=O)C1=CO[C@@H](O)[C@@H]2C(CO)=CC[C@H]12 [GENIPIN] | 80 | 11.5 | 64.2 | 100 | 44.2 |  |
| CC1=C(/C=C/C(C)=C/C=C/C(C)=C/C(=O)O)C(C)(C)CCC1 [TRETINOIN] | 10 | 30 | 67 |  |  | 40 |
| O=C(O)C1=CO[C@@H](O[C@@H]2O[C@H](CO)[C@@H](O)[C@H](O)[C@H]2O)[C@@H]2C(CO)=CC[C@H]12 [GENIPOSIDIC ACID] | 80 | 34.8 | 91.8 | 100 | 80.5 |  |
